OX1R antag-1: antagonists of human orexin 1 receptor; inhibition, % at 5 µM; AID 434989; O43613; hit rate 0.43% among 330,000; CHO/OX1R cells, Fluo-8 calcium fluorescence, orexin A;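 active means inhibition above its plate's threshold, mean inhibition of all tested compounds on the plate plus 3 SD, cut at about 37% in these data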;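 further: 0% = orexin A challenge wells and 100% = SB-334867-A antagonist wells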
Target sequence (O43613 whole entry, looked up): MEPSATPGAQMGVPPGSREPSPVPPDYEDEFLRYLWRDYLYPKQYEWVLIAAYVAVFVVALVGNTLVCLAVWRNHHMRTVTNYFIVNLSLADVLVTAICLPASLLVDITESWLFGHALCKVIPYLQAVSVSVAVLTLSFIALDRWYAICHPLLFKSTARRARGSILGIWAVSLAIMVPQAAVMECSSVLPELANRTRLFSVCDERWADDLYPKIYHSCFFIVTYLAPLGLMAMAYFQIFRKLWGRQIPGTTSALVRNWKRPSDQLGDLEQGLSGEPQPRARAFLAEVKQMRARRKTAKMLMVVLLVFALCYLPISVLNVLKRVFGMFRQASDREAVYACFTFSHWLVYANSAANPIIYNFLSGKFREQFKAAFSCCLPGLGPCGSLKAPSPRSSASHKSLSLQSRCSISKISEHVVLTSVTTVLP
TAAR1 agonist: human TAAR1 agonism; Q96RJ0; CHO RD-HGA16 TAAR1, Fluo-8 calcium fluorescence; vehicle wells 0%, saturating PEA agonist 100%; activation, % at 3 µM; hit rate 0.99% among 360,000;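 active means activation above the mean activation of all test compounds in the run plus 3 SD, cut at about 38% in these data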
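Repeats: no replicates (n 1) | Material: CHO-derived RD-HGA16 cells with stable Gα16 and human TAAR1 | Technique: Kinetic Fluo-8 calcium fluorescence | Schedule: 17-24 h seeding, 75 min 37 °C dye, 30 min RT | Evaluation: % activation from peak over basal fluorescence ratio, DMSO-to-PEA scaled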
OX1R antag-2: blocks the human orexin 1 receptor | O43613 | OX1R-expressing cells, FRET antagonist read-out | inhibition, % at 6.6 µM | hit rate 1.8% among 330,000 | AID 485270; in the data active means inhibition mostly above about 38%, no sharp cut-off; inactive means mostly below about 40%;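 further: 0% = agonist challenge alone and 100% = reference antagonist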
CHO parental Ca: counter-screen: ATP calcium response change in parental CHO cells; parental CHO-K1, ATP-induced calcium, Fluo-8 fluorescence; inhibition, % at 5.6 µM; hit rate 0.63% among 330,000; AID 463079;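 active means inhibition above that plate's mean sample inhibition plus 3 SD, cut at about 26% in these data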;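 further: 0% = ATP-challenged DMSO wells and 100% = DMSO wells without ATP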
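Material – parental CHO cells · Reagent – ATP stimulus · Compound – single nominal dose of 5.6 µM per compound · Detection – Fluo-8 fluorescence · Read-out basis – percent inhibition of calcium signal · Controls – ATP-challenged DMSO wells low, unchallenged DMSO wells high · Repeats – no replicates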
GPR7 antagonist: human neuropeptides B/W receptor 1 antagonism | hit rate 1.1% among 290,000 | GPR7-expressing cells, fluorescence antagonist assay | inhibition, % at 4.4 µM; in the data active means inhibition above about 16%, passing the limit was not always enough;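 further: cells stimulated with the agonist NPW; 0% = agonist with vehicle and 100% = vehicle without agonist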
Target sequence (P48145 whole entry, looked up): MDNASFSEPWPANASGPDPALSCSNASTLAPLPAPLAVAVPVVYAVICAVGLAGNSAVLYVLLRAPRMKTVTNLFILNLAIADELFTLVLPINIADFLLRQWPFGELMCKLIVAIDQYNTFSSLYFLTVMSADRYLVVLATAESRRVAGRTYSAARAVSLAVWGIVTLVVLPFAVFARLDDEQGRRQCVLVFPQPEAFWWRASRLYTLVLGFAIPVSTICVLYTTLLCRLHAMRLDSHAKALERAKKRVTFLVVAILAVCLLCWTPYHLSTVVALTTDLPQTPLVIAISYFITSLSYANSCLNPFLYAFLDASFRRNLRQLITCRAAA
TAAR1 antagonist: antagonists of human TAAR1. Q96RJ0. CHO RD-HGA16 TAAR1, Fluo-8 calcium fluorescence, antagonist. inhibition, % at 3 µM. hit rate 1.5% among 360,000. AID 624466;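 active means inhibition above a per-plate cutoff, the mean inhibition of test compounds on that plate plus 3 SD, cut at about 49% in these data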;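 further: 0% = DMSO plus EC80 beta-PEA response and 100% = DMSO alone without agonist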
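Material: RD-HGA16 CHO cells with stable hTAAR1 and Gα16; Dosing: single nominal final test compound concentration of 3 µM; Schedule: seeding 17-24 h prior, 75-min 37 °C, 30-min RT dye loading; Detection: kinetic Fluo-8 calcium fluorescence measurement; Measure: % inhibition from peak post-agonist over basal fluorescence ratio; Benchmarks: vehicle and agonist controls.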
nonsel antag count: counter-screen for TAAR1 antagonists: nonselective antagonists; inhibition, % at 3 µM; AID 651780; shares compounds with TAAR1 antagonist; counterscreen cell line, calcium fluorescence, antagonist mode; hit rate 77% among 2,400; in the data active means inhibition above about 22%;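 further: CHO-Ga16 host cells stimulated with ATP at an EC80 level; 0% = agonist EC80 plus vehicle and 100% = vehicle without agonist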
TAAR1 ant conf: confirmation of human TAAR1 antagonists | shares compounds with TAAR1 antagonist | TAAR1-expressing cells, fluorescence antagonist read-out | inhibition, % at 3 µM | hit rate 40% among 2,400 | AID 651785; in the data active means inhibition above about 49%;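 further: CHO-Ga16 host cells challenged with agonist PEA near its EC80; 0% = agonist at EC80 plus vehicle and 100% = vehicle with no agonist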
Ga16 ag counter: nonselective Ga16 agonist in TAAR1 antagonist counter-screen; shares compounds with TAAR1 antagonist; Ga16-expressing cells, calcium fluorescence, agonist counterscreen; activation, % at 3 µM; hit rate 18% among 2,400; AID 651953; in the data active means activation above about 12%;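 further: 0% = vehicle wells and 100% = saturating stimulus response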
TAAR1 ag counter: activates human TAAR1 in antagonist counter-screen; hTAAR1 cell line, fluorescence activation, agonist mode; activation, % at 3 µM; AID 651955; hit rate 2% among 2,400; shares compounds with TAAR1 antagonist; in the data active means activation above about 37%;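 further: CHO cells stably expressing TAAR1 with calcium dye readout; 0% = DMSO vehicle and 100% = full agonist response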
The depositor's hits bear a star; nt = no result shown. Only some compounds are listed: those with a hit (about 4.5% of all), similar ones and a draw of the others.

SMILES | OX1R antag-1 | TAAR1 agonist | OX1R antag-2 | CHO parental Ca | GPR7 antagonist | TAAR1 antagonist | nonsel antag count | TAAR1 ant conf | Ga16 ag counter | TAAR1 ag counter
C(=N/Nc1nc(-c2ccccc2)cc(-c2ccccc2)n1)/c1cccnc1 | -26 | 11 | 47 | -18 | -11 | 65* | 31* | 53* | 4 | 3
CN1CCCCC(NC(=O)c2ccc(C#N)cc2)C1=O (stereo not drawn) | nt | 0 | nt | nt | nt | 4 | nt | nt | nt | nt
O=C1CC(N(O)C2CC(=O)N(Cc3ccccc3)C2=O)C(=O)N1Cc1ccccc1 (stereo not drawn) | -16 | 17 | 5 | -20 | -9 | 68* | 33* | 54* | 10 | 12
O=C(N/N=C/c1c[nH]c2ccc(Br)cc12)c1ccn(Cc2ccc(Cl)cc2)n1 | -17 | 16 | 14 | -1 | 4 | 62* | 24* | 42 | 4 | 11
CC1(c2ccccc2)NC(=O)N(CC(=O)Nc2cccc(/C=C/c3ccccn3)c2)C1=O (stereo not drawn) | -20 | 9 | 33 | -29 | nt | 50* | 15 | 33 | 6 | 10
CC(C)c1ccc(NC(=O)C2(C)Cc3c(-c4ccc5c(c4)OCO5)ccnc3O2)cc1 (stereo not drawn) | nt | -1 | nt | nt | nt | -12 | nt | nt | nt | nt
CC(=O)Nc1cccc(-c2ccnc3c2CC(C)(C(=O)Nc2ccc(C(C)C)cc2)O3)c1 (stereo not drawn) | nt | 0 | nt | nt | nt | -25 | nt | nt | nt | nt
CC(=O)Nc1ccc(SCC(=O)c2c(N)n(Cc3ccccc3)c(=O)n(C)c2=O)cc1 | -14 | 20 | 4 | 4 | -15 | 77* | 30* | 44 | 13* | 14
CCN(CC)c1nc2c(c(=O)n(C)c(=O)n2C)n1CCCc1ccccc1 | -28 | 25 | 7 | -7 | 3 | -7 | nt | nt | nt | nt
COc1ccc(-c2nc3c(c(=O)n(C)c(=O)n3C)n2CC2CC(c3ccccc3)=NO2)cc1OC (stereo not drawn) | -24 | 25 | 31 | -7 | -12 | 62* | 30* | 50* | 10 | 11
N#CC1=C(N)NC(SCC(=O)c2ccccc2)=C(C#N)C12CCCC2 | 7 | 12 | 27 | -8 | -4 | 56* | 34* | 45 | 13* | 12
Cc1ccc(C(=O)NCC(=O)OCC(=O)/C=C2\N(C)c3ccccc3C2(C)C)cc1C | -36 | 3 | 16 | -15 | -6 | 58* | 29* | 41 | 6 | 8
O=C(CCC(=O)N1CCOCC1)NCCc1ccc(F)cc1 | -9 | nt | 10 | -4 | nt | nt | -5 | nt | 1 | nt
Cc1nc(C)c(-c2ccc(SCc3ccccc3F)nn2)s1 | -22 | -3 | 19 | -22 | 6 | -25 | nt | nt | nt | nt
O=C(CN1CCN(S(=O)(=O)N2CCCCC2)CC1)Nc1cc(Cl)cc(Cl)c1 | -30 | -3 | 2 | -23 | 9 | 13 | nt | nt | nt | nt
Cc1cccc(S(=O)(=O)NC(=O)C2(C)CCN2C(=O)Cc2ccc(C(C)(C)C)cc2)c1 (stereo not drawn) | nt | 2 | nt | nt | nt | -12 | nt | nt | nt | nt
COc1ccc(C(=O)Nc2cccc(/C=C/c3nc4ccccc4c(=O)[nH]3)c2)cc1 | -23 | 13 | 24 | -13 | -3 | 55* | 16 | 38 | 7 | 4
O=C(NCc1ccc(F)cc1)c1cc(C2CCCCN2S(=O)(=O)c2ccc(F)cc2F)on1 (stereo not drawn) | nt | 1 | nt | nt | nt | 0 | nt | nt | nt | nt
CCN=C1SC(C(=O)Nc2cccc(Br)c2)CC(=O)N1CC (stereo not drawn) | -11 | 22 | 15 | -11 | 3 | 75* | 37* | 63* | 11 | 10
COc1cccc(CNn2c(-c3cccc(C)c3)nc3ccccc3c2=O)c1O | -20 | 4 | 15 | -20 | -15 | 54* | 13 | 39 | 7 | 5
O=C(N/N=C/c1cccc(Oc2ccc([N+](=O)[O-])cc2[N+](=O)[O-])c1)c1cncc(Br)c1 | -9 | 21 | 23 | -15 | 11 | 55* | 51* | 54* | 16* | 12
N#CCc1ccc(NC(=O)c2ccc(S(=O)(=O)N3CCCC3)cc2)cc1 | 3 | 23 | 10 | 1 | -8 | 57* | 30* | 54* | 15* | 17
Cc1ccc(NC(=O)/C(=C/c2cccc([N+](=O)[O-])c2)NC(=O)C2CCCCC2)cc1 | -28 | 3 | 5 | -18 | -1 | -14 | nt | nt | nt | nt
CCN=C1NC(c2ccccc2C(F)(F)F)C(C(=O)OC)=C(C)N1C (stereo not drawn) | nt | 0 | nt | nt | nt | 0 | nt | nt | nt | nt
O=C(c1cc(-c2ccncc2)nc2ccccc12)N1CCN(S(=O)(=O)/C=C/c2ccccc2)CC1 | -14 | 21 | 17 | -26 | -19 | 70* | 29* | 45 | 9 | 8
SMILES | OX1R antag-1 | TAAR1 agonist | OX1R antag-2 | CHO parental Ca | GPR7 antagonist | TAAR1 antagonist | nonsel antag count | TAAR1 ant conf | Ga16 ag counter | TAAR1 ag counter
COc1cc(NC(=O)N2CCNC2=O)cc(C(=O)Nc2cccc(C(F)(F)F)c2)c1 | -28 | 20 | 35 | -7 | nt | 51* | 19 | 24 | 8 | 6
Cc1cccc(N(C)S(=O)(=O)c2c[nH]c3ccc([N+](=O)[O-])cc23)c1 | -3 | 4 | 16 | 5 | -7 | 57* | 32* | 43 | 5 | 1
O=C(c1ccc2c(=O)n(CCc3ccccc3)c(=O)[nH]c2c1)N1CCN(c2ccc(F)cc2)CC1 | 7 | 9 | 9 | -4 | -14 | 58* | 29* | 45 | 6 | 10
C=CC[C@H](CC(=O)N(CCO)Cc1ccccc1)C(=O)N[C@H](COC(=O)[C@@H](CC=C)CC(=O)OC(C)(C)C)Cc1c[nH]c2ccccc12 | -4 | 15 | 10 | -11 | nt | 67* | 21 | 42 | 4 | 6
COCC(=O)Nc1sc2c(c1C(=O)OC)CCCC2 | -19 | 1 | 18 | -21 | -4 | -9 | nt | nt | nt | nt
Cc1cccc(C(=Cc2ccc([N+](=O)[O-])cc2)C(=O)O)c1 | nt | 0 | nt | nt | nt | -5 | nt | nt | nt | nt
Cc1ccc2nc(NC(=O)C3CCN(S(=O)(=O)c4cccc5nsnc45)CC3)sc2c1 | -2 | 16 | 24 | -3 | -9 | 65* | 33* | 45 | 10 | 7
CC(=O)c1cccc(NC(=O)c2ccc(-c3ccccc3[N+](=O)[O-])o2)c1 | -7 | 32 | 69* | -26 | -16 | 62* | 24* | 43 | 18* | 18
